ChEMBL document CHEMBL1144491, “Synthesis and characterization of styrylchromone derivatives as beta-amyloid imaging agents” (Bioorg Med Chem, 2007)

Legend:
Liver [1] = assay: Biodistribution in ddY mouse liver assessed as radioactivity at 0.5 uCi, iv after 2 mins; type: ADME, organism-based; conditions: in vivo
Method in brief: (§1)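 Normal mice given no-carrier-added 125I-labelled tracer (HPLC-purified) by intravenous injection, then sampled at 2, 10, 30 and 60 min. Radioactivity expressed as % injected dose per gram of tissue, and per whole organ for stomach. Values are mean (SD) of 3–5 animals per time point.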

[2] = Partition coefficient, log P at pH 7.4; type: physicochemical; conditions: octanol/water
Method in brief: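 HPLC-purified radioiodinated tracer partitioned between 3 mL 1-octanol and 3 mL 0.1 M phosphate buffer pH 7.4. Vortexed 3 min at room temperature, then centrifuged 5 min. 0.5 mL samples from each layer well-counted. Ratio taken of octanol to buffer cpm/0.5 mL. Octanol layer re-partitioned until values were consistent. Done in triplicate and repeated three times.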

Blood [3] = assay: Biodistribution in ddY mouse blood assessed as radioactivity at 0.5 uCi, iv after 10 mins; type: ADME, organism-based; conditions: in vivo; method in brief: as §1
Brain [4] = assay: Biodistribution in ddY mouse brain assessed as radioactivity at 0.5 uCi, iv after 10 mins; type: ADME, organism-based; conditions: in vivo; method in brief: as §1
Spleen [5] = assay: Biodistribution in ddY mouse spleen assessed as radioactivity at 0.5 uCi, iv after 2 mins; type: ADME, organism-based; conditions: in vivo; method in brief: as §1
[6] = Binding affinity at amyloid peptide plaques; design: species or system Homo sapiens
Method in brief: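 Saturation binding to synthetic Aβ(1–40) aggregates (57 nM final), pre-aggregated at 0.5 mg/mL in pH 7.4 10 mM sodium phosphate/1 mM EDTA, 37 °C, 42 h with shaking. Radioiodinated ligand 1–125 nM final (made by mixing with cold compound), in 10% ethanol, 3 h at room temperature. Filtered on GF/B, bound 125I gamma-counted. Nonspecific binding defined with 1 µM cold ligand. Kd by Scatchard analysis.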

Blood [7] = assay: Biodistribution in ddY mouse blood assessed as radioactivity at 0.5 uCi, iv after 60 mins; type: ADME, organism-based; conditions: in vivo, 1 h; method in brief: as §1
Intestine [8] = assay: Biodistribution in ddY mouse intestine assessed as radioactivity at 0.5 uCi, iv after 2 mins; type: ADME, organism-based; conditions: in vivo; method in brief: as §1
Stomach [9] = assay: Biodistribution in ddY mouse stomach assessed as radioactivity at 0.5 uCi, iv after10 mins; type: ADME, organism-based; conditions: in vivo, 10 min; method in brief: as §1
Heart [10] = assay: Biodistribution in ddY mouse heart assessed as radioactivity at 0.5 uCi, iv after 2 mins; type: ADME, organism-based; conditions: in vivo; method in brief: as §1
Stomach [11] = assay: Biodistribution in ddY mouse stomach assessed as radioactivity at 0.5 uCi, iv after 60 mins; type: ADME, organism-based; conditions: in vivo, 1 h; method in brief: as §1
Spleen [12] = assay: Biodistribution in ddY mouse spleen assessed as radioactivity at 0.5 uCi, iv after 10 mins; type: ADME, organism-based; conditions: in vivo; method in brief: as §1
Kidney [13] = assay: Biodistribution in ddY mouse kidney assessed as radioactivity at 0.5 uCi, iv after 2 mins; type: ADME, organism-based; conditions: in vivo; method in brief: as §1
Blood [14] = assay: Biodistribution in ddY mouse blood assessed as radioactivity at 0.5 uCi, iv after 2 mins; type: ADME, organism-based; conditions: in vivo; method in brief: as §1
Brain [15] = assay: Biodistribution in ddY mouse brain assessed as radioactivity at 0.5 uCi, iv after 2 mins; type: ADME, organism-based; conditions: in vivo; method in brief: as §1
Brain [16] = assay: Biodistribution in ddY mouse brain assessed as radioactivity at 0.5 uCi, iv after 60 mins; type: ADME, organism-based; conditions: in vivo; method in brief: as §1
Spleen [17] = assay: Biodistribution in ddY mouse spleen assessed as radioactivity at 0.5 uCi, iv after 60 mins; type: ADME, organism-based; conditions: in vivo, 1 h; method in brief: as §1
Pancreas [18] = assay: Biodistribution in ddY mouse pancreas assessed as radioactivity at 0.5 uCi, iv after 10 mins; type: ADME, organism-based; conditions: in vivo; method in brief: as §1
Blood [19] = assay: Biodistribution in ddY mouse blood assessed as radioactivity at 0.5 uCi, iv after30 mins; type: ADME, organism-based; conditions: in vivo, 0.5 h; method in brief: as §1
Liver [20] = assay: Biodistribution in ddY mouse liver assessed as radioactivity at 0.5 uCi, iv after 60 mins; type: ADME, organism-based; conditions: in vivo, 1 h; method in brief: as §1
Heart [21] = assay: Biodistribution in ddY mouse heart assessed as radioactivity at 0.5 uCi, iv after 10 mins; type: ADME, organism-based; conditions: in vivo; method in brief: as §1
Pancreas [22] = assay: Biodistribution in iv dosed ddY mouse pancreas assessed as radioactivity after 30 mins; type: ADME, organism-based; conditions: in vivo, 0.5 h; method in brief: as §1
Intestine [23] = assay: Biodistribution in ddY mouse intestine assessed as radioactivity at 0.5 uCi, iv after 30 mins; type: ADME, organism-based; conditions: in vivo, 0.5 h; method in brief: as §1
Pancreas [24] = assay: Biodistribution in ddY mouse pancreas assessed as radioactivity at 0.5 uCi, iv after 60 mins; type: ADME, organism-based; conditions: in vivo, 1 h; method in brief: as §1
Liver [25] = assay: Biodistribution in ddY mouse liver assessed as radioactivity at 0.5 uCi, iv after 10 mins; type: ADME, organism-based; conditions: in vivo; method in brief: as §1
Spleen [26] = assay: Biodistribution in ddY mouse spleen assessed as radioactivity at 0.5 uCi, iv after 30 mins; type: ADME, organism-based; conditions: in vivo, 0.5 h; method in brief: as §1
Stomach [27] = assay: Biodistribution in ddY mouse stomach assessed as radioactivity at 0.5 uCi, iv after 2 mins; type: ADME, organism-based; conditions: in vivo; method in brief: as §1
Stomach [28] = assay: Biodistribution in ddY mouse stomach assessed as radioactivity at 0.5 uCi, iv after 30 mins; type: ADME, organism-based; conditions: in vivo, 0.5 h; method in brief: as §1
Intestine [29] = assay: Biodistribution in ddY mouse intestine assessed as radioactivity at 0.5 uCi, iv after 60 mins; type: ADME, organism-based; conditions: in vivo, 1 h; method in brief: as §1
Brain [30] = assay: Biodistribution in ddY mouse brain assessed as radioactivity at 0.5 uCi, iv after 30 mins; type: ADME, organism-based; conditions: in vivo, 0.5 h; method in brief: as §1
Heart [31] = assay: Biodistribution in ddY mouse heart assessed as radioactivity at 0.5 uCi, iv after 30 mins; type: ADME, organism-based; conditions: in vivo, 0.5 h; method in brief: as §1
Intestine [32] = assay: Biodistribution in ddY mouse intestine assessed as radioactivity at 0.5 uCi, iv after10 mins; type: ADME, organism-based; conditions: in vivo, 10 min; method in brief: as §1
Liver [33] = assay: Biodistribution in ddY mouse liver assessed as radioactivity at 0.5 uCi, iv after 30 mins; type: ADME, organism-based; conditions: in vivo, 0.5 h; method in brief: as §1
Heart [34] = assay: Biodistribution in ddY mouse heart assessed as radioactivity at 0.5 uCi, iv after 60 mins; type: ADME, organism-based; conditions: in vivo, 1 h; method in brief: as §1
Kidney [35] = assay: Biodistribution in ddY mouse kidney assessed as radioactivity at 0.5 uCi, iv after 30 mins; type: ADME, organism-based; conditions: in vivo, 0.5 h; method in brief: as §1
Kidney [36] = assay: Biodistribution in ddY mouse kidney assessed as radioactivity at 0.5 uCi, iv after 60 mins; type: ADME, organism-based; conditions: in vivo, 1 h; method in brief: as §1
Pancreas [37] = assay: Biodistribution in ddY mouse pancreas assessed as radioactivity at 0.5 uCi, iv after 2 mins; type: ADME, organism-based; conditions: in vivo; method in brief: as §1
Kidney [38] = assay: Biodistribution in ddY mouse kidney assessed as radioactivity at 0.5 uCi, iv after 10 mins; type: ADME, organism-based; conditions: in vivo; method in brief: as §1

| Compound | Drug uptake (Liver [1]) [% ID/g] | logD [2] | Drug uptake (Blood [3]) [% ID/g] | Drug uptake (Brain [4]) [% ID/g] | Drug uptake (Spleen [5]) [% ID/g] | Kd [6] [nM] | Drug uptake (Intestine [8]) [% ID/g] | Drug uptake (Stomach [9]) [%ID] | Drug uptake (Heart [10]) [% ID/g] | Drug uptake (Spleen [12]) [% ID/g] | Drug uptake (Kidney [13]) [% ID/g] | Drug uptake (Blood [14]) [% ID/g] | Drug uptake (Brain [15]) | Drug uptake (Pancreas [18]) [% ID/g] | Drug uptake (Blood [19]) [% ID/g] | Drug uptake (Heart [21]) [% ID/g] | Drug uptake (Pancreas [22]) [% ID/g] | Drug uptake (Intestine [23]) [% ID/g] | Drug uptake (Liver [25]) [% ID/g] | Drug uptake (Spleen [26]) [% ID/g] | also measured |
| --- | --- | --- | --- | --- | --- | --- | --- | --- | --- | --- | --- | --- | --- | --- | --- | --- | --- | --- | --- | --- | --- |
| Nc1ccc(/C=C/c2cc(=O)c3cc([125I])ccc3o2)cc1 | 13.23 | 1.65 | 2.44 | 4.4 | 4.23 | 32 | 2.84 | 1.81 | 8.4 | 3.64 | 11.94 | 2.34 | 4.88 % ID/g | 5.18 | 2.56 | 3.78 | 3.07 | 11.71 | 14.49 | 2.92 | Drug uptake (Blood [7]): 2.27 % ID/g; Drug uptake (Stomach [11]): 3.29 %ID; Drug uptake (Brain [16]; 1 h): 1.62 % ID/g; Drug uptake (Spleen [17]): 2.16 % ID/g; Drug uptake (Liver [20]): 8.16 % ID/g; Drug uptake (Pancreas [24]): 1.11 % ID/g; Drug uptake (Stomach [27]): 1.24 %ID; Drug uptake (Stomach [28]): 2.17 %ID; Drug uptake (Intestine [29]): 16.08 % ID/g; Drug uptake (Brain [30]): 2.78 % ID/g; Drug uptake (Heart [31]): 2.43 % ID/g; Drug uptake (Intestine [32]): 5.51 % ID/g; Drug uptake (Liver [33]): 10.27 % ID/g; Drug uptake (Heart [34]): 1.64 % ID/g; Drug uptake (Kidney [35]): 4.91 % ID/g; Drug uptake (Kidney [36]): 3.76 % ID/g; Drug uptake (Pancreas [37]): 6.58 % ID/g; Drug uptake (Kidney [38]): 6.99 % ID/g |
| CN(C)c1ccc(-c2cn3cc([125I])ccc3n2)cc1 |  |  |  |  |  |  |  |  |  |  |  |  | 2.88% |  |  |  |  |  |  |  | Ki [6]: […]; Drug uptake (Brain [16]; 30 min, in the assay text read “after 30 mins” for “after 60 mins”): 0.26 % ID/g |
| CNc1ccc(/C=C/c2cc(=O)c3cc([125I])ccc3o2)cc1 | 14.55 | 2.15 | 2.44 | 2.96 | 3.88 | 17.5 | 2.59 | 1.89 | 6.92 | 4.42 | 10.41 | 3.21 | 2.84 % ID/g | 3.56 | 2.19 | 3.31 | 2.25 | 16.72 | 14.41 | 2.66 | Drug uptake (Blood [7]): 1.79 % ID/g; Drug uptake (Stomach [11]): 1.9 %ID; Drug uptake (Brain [16]; 1 h): 0.99 % ID/g; Drug uptake (Spleen [17]): 1.51 % ID/g; Drug uptake (Liver [20]): 7.82 % ID/g; Drug uptake (Pancreas [24]): 1.32 % ID/g; Drug uptake (Stomach [27]): 1 %ID; Drug uptake (Stomach [28]): 2.01 %ID; Drug uptake (Intestine [29]): 19.16 % ID/g; Drug uptake (Brain [30]): 1.86 % ID/g; Drug uptake (Heart [31]): 2.09 % ID/g; Drug uptake (Intestine [32]): 8.55 % ID/g; Drug uptake (Liver [33]): 11.13 % ID/g; Drug uptake (Heart [34]): 1.47 % ID/g; Drug uptake (Kidney [35]): 5.48 % ID/g; Drug uptake (Kidney [36]): 3.52 % ID/g; Drug uptake (Pancreas [37]): 4.92 % ID/g; Drug uptake (Kidney [38]): 7.05 % ID/g |
| CN(C)c1ccc(/C=C/c2cc(=O)c3cc([125I])ccc3o2)cc1 | 11.17 | 2.65 | 1.44 | 1.76 | 2.43 | 8.7 | 1.45 | 1.14 | 6.25 | 2.01 | 6.7 | 2.62 | 1.14 % ID/g | 2.73 | 1.13 | 1.75 | 1.34 | 12.68 | 10.15 | 1.38 | Drug uptake (Stomach [27]): 0.7 %ID; Drug uptake (Stomach [28]): 1.23 %ID; Drug uptake (Brain [30]): 1.37 % ID/g; Drug uptake (Heart [31]): 1.27 % ID/g; Drug uptake (Intestine [32]): 4.95 % ID/g; Drug uptake (Liver [33]): 7.72 % ID/g; Drug uptake (Kidney [35]): 3.69 % ID/g; Drug uptake (Pancreas [37]): 3.02 % ID/g; Drug uptake (Kidney [38]): 4.51 % ID/g |
